Assay results published in ChEMBL document CHEMBL6087468, “TKK130 is a 3-Hydroxy-Propanamidine (HPA) with Potent Antimalarial In Vivo Activity and a High Barrier to Resistance” (J Med Chem, 2025).
Calls of active or inactive are those of the source. The calls are words filed in the database; no cut-off is given here.

Key:
Plasmodium berghei [1] = assay: In vivo antiplasmodial activity against Plasmodium berghei infected mouse model assessed as parasitemia suppression in blood at 50 mg/kg, po treated 4 times measured at 96 hrs post infection by fluorescence-activated cell sorting (FACS) analysis; assay type: functional
[2] = AUC (0 to t) in mouse infected with Plasmodium berghei at 3 mg/kg, po; assay type: ADME, organism-based; conditions: in vivo
Outline: (§1)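 Single oral dose to P. berghei-infected mice, 2 mice per dose group. Blood sampled at 1, 4 and 24 h post-dose as dried blood spots, plus a blank "0 h" reading. Spots diluted 1:5 (3, 10 mg/kg) or 1:10 (30 mg/kg), then quantified by LC–MS/MS against a whole-blood calibration of 1.56–800 ng/mL with QCs at three levels.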

[3] = Cytotoxicity against human HepG2 cells assessed as cell viability measured after 24 hrs by neutral red assay; assay type: toxicity, cell-based
[4] = Unbound drug concentration in plasma (unknown origin) at 25 ng/ml measured after 24 hrs by standard equilibrium dialysis assay; assay type: ADME, cell-free
Outline: (§2)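 Standard equilibrium dialysis (6 kDa regenerated cellulose membrane): donor plasma spiked at 25 ng/mL, acceptor 0.9% saline, 24 h at 37 °C. Acetonitrile precipitation of plasma, methanol added to acceptor; LC–MS/MS with calibration curves in each medium; fraction bound corrected for volume shift; triplicate; itraconazole reference.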

Plasmodium falciparum [5] = assay: (§3) Antimalarial activity against chloroquine, sulfadoxine, and pyrimethamine-resistant Plasmodium falciparum Dd2 infected in erythrocyte assessed as reduction in number of viable parasites at 10 times IC50 concentration treated for 72 hrs followed by allowed to recover in drug-free medium for 28 days by HRP2-ELISA analysis; assay type: functional, organism-based
Plasmodium falciparum [6] = assay: Antimalarial activity against Plasmodium falciparum K1 infected in human erythrocytes assessed as inhibition of parasite growth measured after 48 hrs incubation by [3H]hypoxanthine incorporation assay; assay type: functional, organism-based; conditions: K1, Erythrocyte
Plasmodium falciparum [7] = assay: Induction of resistance development in Plasmodium falciparum Dd2 Pol delta at 2 x 10^7 initial inoculum per flask by single-step selection assay; assay type: functional, organism-based
Plasmodium falciparum [8] = assay: Antimalarial activity against Plasmodium falciparum NF54 infected in human erythrocytes assessed as inhibition of parasite growth measured after 48 hrs incubation by [3H]hypoxanthine incorporation assay; assay type: functional, organism-based; conditions: NF54, Erythrocyte
Plasmodium falciparum [9] = assay: as §3, with “24” for “72”; assay type: functional, organism-based
Plasmodium falciparum [10] = assay: Antimalarial activity against chloroquine-sensitive Plasmodium falciparum 3D7 infected in erythrocytes measured after 3 days by HRP2-ELISA analysis; assay type: functional, organism-based; conditions: 3D7, Erythrocyte, 72 h
Plasmodium berghei [11] = assay: In vivo antiplasmodial activity against Plasmodium berghei infected mouse model assessed as mean survival time at 3 mg/kg, po treated 4 times measured at 96 hrs post infection by fluorescence-activated cell sorting (FACS) analysis (reference value: 4 days); assay type: functional
[12] = Cytotoxicity against human HEK293 cells assessed as cell viability measured after 24 hrs by neutral red assay; assay type: toxicity, cell-based
Plasmodium berghei [13] = assay: In vivo antiplasmodial activity against Plasmodium berghei infected mouse model assessed as parasitemia suppression in blood at 30 mg/kg, po treated 4 times measured at 96 hrs post infection by fluorescence-activated cell sorting (FACS) analysis; assay type: functional
Plasmodium falciparum [14] = assay: as §3, with “120” for “72”; assay type: functional, organism-based
Plasmodium falciparum [15] = assay: Induction of resistance development in Plasmodium falciparum Dd2 Pol delta at 2 x 10^7 initial inoculum per flask measured on day 16 by single-step selection assay; assay type: functional, organism-based
[16] = Plasma stability at 37 °C measured as remaining drug at 2 hrs sampled in triplicate (concentration 25 ng/mL 2 (TKK130)); assay type: ADME, cell-free; conditions: human, at 25 ng/mL, read-out: Stability
Outline: (§4)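 Fresh EDTA human plasma warmed to 37 °C, spiked to 25 ng/mL (0.5% methanol final), split into three fractions, shaken at 37 °C. Samples at 0, 2, 4, 6, 24, 48 h precipitated with ice-cold acetonitrile containing internal standard; LC–MS/MS. Recovery = analyte/IS area ratio relative to 0 h; triplicate.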

[17] = Plasma protein binding in plasma (unknown origin) at 25 ng/ml measured after 24 hrs by standard equilibrium dialysis assay; assay type: ADME, cell-free; conditions: read-out: PPB (converted); outline: as §2
Plasmodium berghei [18] = assay: In vivo antiplasmodial activity against Plasmodium berghei infected mouse model assessed as parasitemia suppression in blood at 10 mg/kg, po treated 4 times measured at 96 hrs post infection by fluorescence-activated cell sorting (FACS) analysis; assay type: functional
[19] = Plasma stability at 37 °C measured as remaining drug at 4 hrs sampled in triplicate (concentration 25 ng/mL 2 (TKK130)); assay type: ADME, cell-free; conditions: human, at 25 ng/mL, read-out: Stability; outline: as §4
Plasmodium berghei [20] = assay: In vivo antiplasmodial activity against Plasmodium berghei infected mouse model assessed as mean survival time at 50 mg/kg, po treated 4 times measured at 96 hrs post infection by fluorescence-activated cell sorting (FACS) analysis (reference value: 4 days); assay type: functional
[21] = Tmax in mouse infected with Plasmodium berghei at 30 mg/kg, po; assay type: ADME, organism-based; conditions: in vivo
Outline: (§5)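 Infected mice (n = 2 per dose) given a single oral dose of 3, 10 or 30 mg/kg; blood sampled as dried blood spots at 1, 4 and 24 h post-dose, diluted before LC–MS analysis against whole-blood dried-spot calibration (1.56–800 ng/mL) with QCs; tmax from concentration–time profiles.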

Plasmodium falciparum [22] = assay: Ex vivo antimalarial activity against Plasmodium falciparum clinical isolates; assay type: functional, organism-based
[23] = Chemical stability of the compound in aqueous buffer at pH 7.4; assay type: physicochemical
Outline: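 Stability tested in aqueous phosphate buffer, pH 7.4, at room temperature over 24 h, n = 3.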

[24] = Unbound drug concentration in plasma (unknown origin) at 25 ng/ml measured after 24 hrs by dilution method; assay type: ADME, cell-free
Outline: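 Equilibrium dialysis with donor plasma diluted 1:10 or 1:20 in 0.9% saline, spiked at 25 ng/mL, against 0.9% saline acceptor for 24 h at 37 °C. Concentrations by LC–MS/MS against diluted-plasma calibration curves; unbound fraction (acceptor/donor) back-calculated to undiluted plasma; triplicate; itraconazole reference.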

[25] = Plasma stability at 37 °C measured as remaining drug at 6 hrs sampled in triplicate (concentration 25 ng/mL 2 (TKK130)); assay type: ADME, cell-free; conditions: human, at 25 ng/mL, read-out: Stability; outline: as §4
[26] = Cmax in mouse infected with Plasmodium berghei at 3 mg/kg, po; assay type: ADME, organism-based; conditions: in vivo; outline: as §1
[27] = Tmax in mouse infected with Plasmodium berghei at 3 mg/kg, po; assay type: ADME, organism-based; conditions: in vivo; outline: as §5
[28] = AUC (0 to t) in mouse infected with Plasmodium berghei at 10 mg/kg, po; assay type: ADME, organism-based; conditions: in vivo; outline: as §1
Plasmodium berghei [29] = assay: In vivo antiplasmodial activity against Plasmodium berghei infected mouse model assessed as curation rate at 30 mg/kg, po treated 4 times measured at 96 hrs post infection by fluorescence-activated cell sorting (FACS) analysis; assay type: functional
[30] = Plasma stability at 37 °C measured as remaining drug at 48 hrs sampled in triplicate (concentration 25 ng/mL 2 (TKK130)); assay type: ADME, cell-free; conditions: human, at 25 ng/mL, read-out: Stability; outline: as §4
[31] = target: Voltage-gated inwardly rectifying potassium channel KCNH2 (Homo sapiens, UniProt Q12809); assay: Inhibition of hERG by fluorescence polarization assay; assay type: toxicity
Plasmodium falciparum [32] = assay: Induction of resistance development in Plasmodium falciparum Dd2 Pol delta at 2 x 10^9 initial inoculum per flask at 9 nM measured 60 days of recovery time by single-step selection assay; assay type: functional, organism-based; conditions: time 60.0 day

Sequence of Voltage-gated inwardly rectifying potassium channel KCNH2 (Q12809 whole entry): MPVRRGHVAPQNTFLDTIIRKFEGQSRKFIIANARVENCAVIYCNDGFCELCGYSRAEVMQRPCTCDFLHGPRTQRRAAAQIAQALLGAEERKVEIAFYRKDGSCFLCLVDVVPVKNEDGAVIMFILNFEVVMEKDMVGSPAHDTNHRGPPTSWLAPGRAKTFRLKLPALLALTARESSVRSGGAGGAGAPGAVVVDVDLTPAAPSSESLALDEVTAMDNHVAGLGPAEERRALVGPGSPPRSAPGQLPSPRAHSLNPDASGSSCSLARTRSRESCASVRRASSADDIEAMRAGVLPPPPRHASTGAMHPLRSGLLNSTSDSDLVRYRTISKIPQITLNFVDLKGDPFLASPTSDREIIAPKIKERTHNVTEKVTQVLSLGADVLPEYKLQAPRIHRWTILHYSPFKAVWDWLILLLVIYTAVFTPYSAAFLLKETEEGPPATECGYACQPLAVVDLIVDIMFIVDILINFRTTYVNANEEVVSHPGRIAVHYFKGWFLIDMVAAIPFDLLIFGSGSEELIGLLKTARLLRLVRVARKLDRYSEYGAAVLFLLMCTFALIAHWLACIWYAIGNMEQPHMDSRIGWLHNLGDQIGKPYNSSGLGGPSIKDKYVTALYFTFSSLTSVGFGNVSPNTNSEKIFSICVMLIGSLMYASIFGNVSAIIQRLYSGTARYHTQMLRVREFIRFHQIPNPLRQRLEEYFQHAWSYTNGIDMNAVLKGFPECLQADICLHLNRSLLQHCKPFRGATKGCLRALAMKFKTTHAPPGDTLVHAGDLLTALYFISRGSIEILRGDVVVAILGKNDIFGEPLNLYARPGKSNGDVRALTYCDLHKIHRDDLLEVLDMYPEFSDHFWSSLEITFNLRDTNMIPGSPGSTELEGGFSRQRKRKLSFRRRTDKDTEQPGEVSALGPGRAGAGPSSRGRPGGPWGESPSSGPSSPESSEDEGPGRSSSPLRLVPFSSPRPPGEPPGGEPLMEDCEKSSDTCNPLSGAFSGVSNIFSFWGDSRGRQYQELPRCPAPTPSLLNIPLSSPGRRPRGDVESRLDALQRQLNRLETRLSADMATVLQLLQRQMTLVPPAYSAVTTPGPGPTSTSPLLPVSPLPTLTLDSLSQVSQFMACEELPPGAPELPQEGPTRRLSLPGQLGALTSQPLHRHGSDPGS

Q: What does the source list for Cl.N=C(CC(O)c1cc2c(F)cc(F)cc2c2cc(C(F)(F)F)ccc12)Nc1ccc(F)cc1 (configuration not stated)?
A: Activity (Plasmodium berghei [1]): 99.8%; AUC(0-t) [2]: 3770 ng·h/mL; IC50 at 24 h [3]: 20000 nM; Cp(f) [4]: 0.2%; Activity (Plasmodium falciparum [5]): Active; IC50 (Plasmodium falciparum [6]): 3 nM; Activity (Plasmodium falciparum [7]): Active; No Resistant Parasites Generated; IC50 (Plasmodium falciparum [8]): 11 nM; Activity (Plasmodium falciparum [9]): Active; Compound Exhibited Fast-Acting Than Dihydroartemisinin; IC50 (Plasmodium falciparum [10]): 2 nM; MSD (Plasmodium berghei [11]): 20 days; IC50 at 24 h [12]: 47800 nM; Activity (Plasmodium berghei [13]): 99.8%; Activity (Plasmodium falciparum [14]): Active; Activity (Plasmodium falciparum [15]): inactive; remaining at 2 h, 25 ng/mL [16]: 90.2%; fraction unbound at 24 h, 25 ng/ml [17]: < 0.002; Activity (Plasmodium berghei [18]): 99.9%; remaining at 4 h, 25 ng/mL [19]: 89.1%; MSD (Plasmodium berghei [20]): 30 days; Tmax [21]: 4 h; IC50 (Plasmodium falciparum [22]): 7.5 nM; Stability [23]: > 90%; Cp(f) [24]: 0.4%; remaining at 6 h, 25 ng/mL [25]: 91.9%; Cmax [26]: 216 ng/mL; Tmax [27]: 4 h; AUC(0-t) [28]: 11600 ng·h/mL; Activity (Plasmodium berghei [29]): 100%; remaining at 48 h, 25 ng/mL [30]: 59.4%; IC50 [31]: 300 nM; Activity (Plasmodium falciparum [32]): Active; No Subsequent Parasite Growth Observed
